# Test system: Mycobacterium tuberculosis
# Test: Antitubercular activity against Mycobacterium tuberculosis H37Rv after 30 days by agar microdilution method
# Assay type: functional
# Method in brief: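 M. tuberculosis H37Rv grown on L-J medium, harvested into 0.85% saline with 0.05% Tween-80. Compounds from a 1 mg/mL DMSO stock, two-fold dilutions in Middlebrook 7H10 agar slants with OADC. Slants preincubated 24 h at 37 °C, then streaked with 5 × 10^4 bacilli per tube and held at 37 °C. Growth read at 30 days against drug-free controls; MIC determined.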
row,Structure (SMILES),MIC [µg/mL]
1,Cc1ccc(C)c2c1CC(Cn1cc(CO)nn1)O2 (stereo not given),12.5
2,CCCCCc1cn(CC2Cc3cc(C#N)ccc3O2)nn1 (stereo not given),> 12.5
3,Cc1ccc(C)c2c1CC(CN=[N+]=[N-])O2 (stereo not given),> 12.5
4,CCCCCCc1cn(CC2Cc3cc(C#N)ccc3O2)nn1 (stereo not given),> 12.5
5,N#Cc1ccc2c(c1)CC(Cn1cc(Cc3ccccc3)nn1)O2 (stereo not given),> 12.5
6,O=Cc1ccc2c(c1)CC(Cn1cc(-c3ccccc3)nn1)O2 (stereo not given),> 12.5
7,CCCCCC(O)c1cn(CC2Cc3cc(C#N)ccc3O2)nn1 (stereo not given),> 25
8,O=Cc1ccc2c(c1)CC(Cn1cc(Cc3ccccc3)nn1)O2 (stereo not given),> 12.5
9,[N-]=[N+]=NCC1Cc2cc(C=O)ccc2O1 (stereo not given),> 12.5
10,CCCCCc1cn(CC2Cc3cc(C=O)ccc3O2)nn1 (stereo not given),12.5
11,c1ccc(Cc2cn(CC3Cc4c(ccc5ccccc45)O3)nn2)cc1 (stereo not given),> 12.5
12,CCCCCc1cn(CC2Cc3c(ccc4ccccc34)O2)nn1 (stereo not given),12.5
13,CCCCCc1cn(CC2Cc3c(C)ccc(C)c3O2)nn1 (stereo not given),> 12.5
14,OCc1cn(CC2Cc3c(ccc4ccccc34)O2)nn1 (stereo not given),> 12.5
15,Cc1ccc(C)c2c1CC(Cn1cc(Cc3ccccc3)nn1)O2 (stereo not given),> 12.5
16,CCCCCCc1cn(CC2Cc3c(C)ccc(C)c3O2)nn1 (stereo not given),> 12.5
17,N#Cc1ccc2c(c1)CC(CN=[N+]=[N-])O2 (stereo not given),> 12.5
18,c1ccc(-c2cn(CC3Cc4c(ccc5ccccc45)O3)nn2)cc1 (stereo not given),> 12.5
19,Cc1ccc(C)c2c1CC(Cn1cc(-c3ccccc3)nn1)O2 (stereo not given),> 12.5
20,Cc1ccc(C)c2c1CC(Cn1cc(CCO)nn1)O2 (stereo not given),> 12.5
21,N#Cc1ccc2c(c1)CC(Cn1cc(CCO)nn1)O2 (stereo not given),> 12.5
22,[N-]=[N+]=NCC1Cc2c(ccc3ccccc23)O1 (stereo not given),3.12
23,CCCCCCc1cn(CC2Cc3cc(C=O)ccc3O2)nn1 (stereo not given),6.25
24,OCCc1cn(CC2Cc3c(ccc4ccccc34)O2)nn1 (stereo not given),> 12.5
25,O=Cc1ccc2c(c1)CC(Cn1cc(CO)nn1)O2 (stereo not given),> 12.5
26,N#Cc1ccc2c(c1)CC(Cn1cc(CO)nn1)O2 (stereo not given),> 25
27,N#Cc1ccc2c(c1)CC(Cn1cc(-c3ccccc3)nn1)O2 (stereo not given),> 12.5
28,CCCCCC(O)c1cn(CC2Cc3c(C)ccc(C)c3O2)nn1 (stereo not given),> 12.5
29,CC[C@@H](CO)NCCN[C@@H](CC)CO [ETHAMBUTOL],3.25
30,NNC(=O)c1ccncc1 [ISONIAZID],0.75

# — ChEMBL document CHEMBL1154639, “Application of Huisgen (3+2) cycloaddition reaction: synthesis of 1-(2,3-dihydrobenzofuran-2-yl-methyl [1,2,3]-triazoles and their antitubercular evaluations” (2010)
